Data taken from ChEMBL document CHEMBL1933058, “5-(2-amino-pyrimidin-4-yl)-1H-pyrrole and 2-(2-amino-pyrimidin-4-yl)-1,5,6,7-tetrahydro-pyrrolo[3,2-c]pyridin-4-one derivatives as new classes of selective and orally available Polo-like kinase 1 inhibitors” (Bioorg Med Chem Lett, 2012).
Activity calls are given as the source filed them. No cut-off for these calls is given here.

Columns and labels:
[1] = biological target: Serine/threonine-protein kinase PLK1 (Homo sapiens, UniProt P53350); assay: Inhibition of PLK1
[2] = biological target: Serine/threonine-protein kinase PLK2 (Homo sapiens, UniProt Q9NYY3); assay: Inhibition of PLK2
[3] = biological target: Serine/threonine-protein kinase PLK3 (Homo sapiens, UniProt Q9H4B4); assay: Inhibition of PLK3
[4] = biological target: Cyclin-dependent kinase 2/cyclin A (Homo sapiens, UniProt P24941); assay: Inhibition of CDK2/cyclin A; type: protein-complex assay
Aurora kinase A = biological target: T1, Aurora kinase A (Homo sapiens, UniProt O14965); assay: Inhibition of Aurora-A
T1 sequence (O14965 whole entry): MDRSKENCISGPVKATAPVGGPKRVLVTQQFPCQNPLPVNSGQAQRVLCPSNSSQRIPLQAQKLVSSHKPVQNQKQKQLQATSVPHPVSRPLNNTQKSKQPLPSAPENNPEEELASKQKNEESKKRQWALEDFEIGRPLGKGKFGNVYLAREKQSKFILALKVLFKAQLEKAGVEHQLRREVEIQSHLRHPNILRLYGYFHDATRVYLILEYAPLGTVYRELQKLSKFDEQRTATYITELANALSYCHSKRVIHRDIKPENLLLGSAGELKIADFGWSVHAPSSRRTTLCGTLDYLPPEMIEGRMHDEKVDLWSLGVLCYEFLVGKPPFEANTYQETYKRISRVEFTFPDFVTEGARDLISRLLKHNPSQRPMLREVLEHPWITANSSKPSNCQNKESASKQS

A2780 [5] = assay: Antiproliferative activity against human A2780 cells; type: functional, cell-based
A2780 [6] = assay: Cell cycle arrest in human A2780 cells assessed as accumulation at G2/M phase at 0.05 to 5 uM after 24 hrs by FACS analysis; type: functional, cell-based
In short: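 A2780 cells were exposed for 24 h to 0.05, 0.5 or 5 µM. Cell-cycle distribution was read by flow cytometry (FACS), scoring G2-M accumulation. Nocodazole-treated cells served as positive control.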

A2780 [7] = assay: Cell cycle arrest in human A2780 cells assessed as increase of phospho Ser10 histone H3 level after 24 hrs by Western blotting analysis; type: functional, cell-based
In short: (§1)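 A2780 cells were treated for 24 h at 0.05, 0.5 and 5 µM, with nocodazole as positive control. Lysates were immunoblotted for pSer10 histone H3, pThr199 nucleophosmin, cyclin B1, cyclin A, PARP cleavage and caspase 3 activation.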

A2780 [8] = assay: Cell cycle arrest in human A2780 cells assessed as induction of phospho Thr199 nucleophosmin level after 24 hrs by Western blotting analysis; type: functional, cell-based; in short: as §1
A2780 [9] = assay: Induction of apoptosis in human A2780 cells assessed as PARP cleavage at 5 uM after 24 hrs by Western blotting analysis; type: functional, cell-based; in short: as §1
A2780 [10] = assay: Induction of apoptosis in human A2780 cells assessed as caspase3 activation at 5 uM after 24 hrs by Western blotting analysis; type: functional, cell-based; in short: as §1
A2780 [11] = assay: Cell cycle arrest in human A2780 cells assessed as increase of phospho Ser10 histone H3 level at 0.05 to 5 uM after 1 hr by Western blotting analysis; type: functional, cell-based
In short: (§2)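 A2780 cells got 1 h exposure at 0.05, 0.5 and 5 µM, with nocodazole-treated cells as comparator. Western blot was used to probe the PLK1 substrate marker pSer46 TCTP and the mitotic marker pSer10 histone H3.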

A2780 [12] = assay: Cell cycle arrest in human A2780 cells assessed as reduction of phospho Ser46 TCTP level at 0.05 to 5 uM after 1 hr by Western blotting analysis; type: functional, cell-based; in short: as §2

Serine/threonine-protein kinase PLK3, sequence (Q9H4B4 whole entry): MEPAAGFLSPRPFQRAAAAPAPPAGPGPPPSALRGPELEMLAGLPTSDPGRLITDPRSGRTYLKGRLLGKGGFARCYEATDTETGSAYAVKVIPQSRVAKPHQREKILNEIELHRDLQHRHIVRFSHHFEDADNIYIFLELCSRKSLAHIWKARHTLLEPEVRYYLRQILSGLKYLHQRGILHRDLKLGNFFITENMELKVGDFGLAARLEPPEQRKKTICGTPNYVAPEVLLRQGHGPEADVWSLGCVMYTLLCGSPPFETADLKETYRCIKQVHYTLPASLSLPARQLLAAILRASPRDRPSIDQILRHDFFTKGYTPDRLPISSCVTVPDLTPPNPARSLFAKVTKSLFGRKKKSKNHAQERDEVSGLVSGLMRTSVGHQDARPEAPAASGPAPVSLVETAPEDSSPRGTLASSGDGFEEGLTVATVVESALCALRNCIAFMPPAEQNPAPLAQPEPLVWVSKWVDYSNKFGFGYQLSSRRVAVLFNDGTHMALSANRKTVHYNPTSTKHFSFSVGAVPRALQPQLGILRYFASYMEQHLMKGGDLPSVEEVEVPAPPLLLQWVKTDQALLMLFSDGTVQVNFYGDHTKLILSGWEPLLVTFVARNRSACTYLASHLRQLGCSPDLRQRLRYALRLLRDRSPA
Serine/threonine-protein kinase PLK2, sequence (Q9NYY3 whole entry): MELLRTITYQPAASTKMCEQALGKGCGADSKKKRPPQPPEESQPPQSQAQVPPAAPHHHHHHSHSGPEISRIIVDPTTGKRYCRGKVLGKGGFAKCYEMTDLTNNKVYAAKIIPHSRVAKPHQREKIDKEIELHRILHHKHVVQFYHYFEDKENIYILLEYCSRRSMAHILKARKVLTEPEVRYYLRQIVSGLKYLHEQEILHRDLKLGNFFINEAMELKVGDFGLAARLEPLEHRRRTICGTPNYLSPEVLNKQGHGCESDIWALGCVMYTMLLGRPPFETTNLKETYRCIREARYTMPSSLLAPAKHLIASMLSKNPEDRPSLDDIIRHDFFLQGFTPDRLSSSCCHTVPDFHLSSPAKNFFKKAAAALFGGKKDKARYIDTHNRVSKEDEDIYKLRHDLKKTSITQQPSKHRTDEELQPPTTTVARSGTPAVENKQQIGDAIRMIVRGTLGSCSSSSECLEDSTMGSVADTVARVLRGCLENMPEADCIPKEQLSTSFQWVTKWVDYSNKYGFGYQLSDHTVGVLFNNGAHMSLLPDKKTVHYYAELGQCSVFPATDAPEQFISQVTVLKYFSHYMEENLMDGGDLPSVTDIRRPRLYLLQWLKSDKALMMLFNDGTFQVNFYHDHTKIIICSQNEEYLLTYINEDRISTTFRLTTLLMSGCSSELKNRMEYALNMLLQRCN
Serine/threonine-protein kinase PLK1, sequence (P53350 whole entry): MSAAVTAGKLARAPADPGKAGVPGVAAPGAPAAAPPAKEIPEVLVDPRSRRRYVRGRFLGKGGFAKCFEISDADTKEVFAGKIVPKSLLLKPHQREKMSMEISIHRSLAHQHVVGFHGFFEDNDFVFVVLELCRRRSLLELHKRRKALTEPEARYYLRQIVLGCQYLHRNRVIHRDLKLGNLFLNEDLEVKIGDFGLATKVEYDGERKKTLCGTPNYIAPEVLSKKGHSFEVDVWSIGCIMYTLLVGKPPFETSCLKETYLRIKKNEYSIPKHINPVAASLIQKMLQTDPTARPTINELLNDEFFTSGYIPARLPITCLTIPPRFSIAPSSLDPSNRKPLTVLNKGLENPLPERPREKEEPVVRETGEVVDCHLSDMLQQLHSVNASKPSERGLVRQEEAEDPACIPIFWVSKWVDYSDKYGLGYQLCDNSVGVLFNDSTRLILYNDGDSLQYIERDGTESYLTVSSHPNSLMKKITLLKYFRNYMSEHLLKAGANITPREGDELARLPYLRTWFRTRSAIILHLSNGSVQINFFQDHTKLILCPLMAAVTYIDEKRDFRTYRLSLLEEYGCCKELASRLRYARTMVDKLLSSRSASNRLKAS

| SMILES | IC50 [1] [µM] | IC50 [2] [µM] | IC50 [3] [µM] | IC50 [4] [µM] | IC50 (Aurora kinase A) [µM] | IC50 (A2780 [5]) [µM] | Activity (A2780 [6]) | Activity (A2780 [7]) | Activity (A2780 [8]) | Activity (A2780 [9]) | Activity (A2780 [10]) | Activity (A2780 [11]) | Activity (A2780 [12]) |
| --- | --- | --- | --- | --- | --- | --- | --- | --- | --- | --- | --- | --- | --- |
| CN1CCN(c2ccc(OC(F)(F)F)c(Nc3nccc(-c4cc(C(N)=O)cn4CC(F)(F)F)n3)c2)CC1 | 0.018 | > 10 | > 10 | > 10 | > 10 | 0.109 |  |  |  |  |  |  |  |
| Cn1cc(C(N)=O)cc1-c1ccnc(Nc2cc(N3CCN(C(=O)OC(C)(C)C)CC3)ccc2OC(F)(F)F)n1 | > 10 | > 10 | > 10 | > 10 | > 10 | 4.51 |  |  |  |  |  |  |  |
| CN1CCN(c2ccc(OC(F)(F)F)c(Nc3nccc(-c4cc5c(n4C)CCN(C(=O)OC(C)(C)C)C5=O)n3)c2)CC1 | 0.817 | > 10 | > 10 | > 10 | > 10 | 0.176 |  |  |  |  |  |  |  |
| NC(=O)c1c[nH]c(-c2ccnc(N)n2)c1 | > 10 |  |  | > 10 | > 10 |  |  |  |  |  |  |  |  |
| CN1CCN(c2ccc(OC(F)(F)F)c(Nc3nccc(-c4cc5c(n4CCO)CCNC5=O)n3)c2)CC1 | 0.102 | > 10 | > 10 | > 10 | > 10 | 0.722 |  |  |  |  |  |  |  |
| CN1CCN(c2ccc(OC(F)(F)F)c(Nc3nccc(-c4cc(C(N)=O)cn4C)n3)c2)CC1 |  |  |  |  |  |  | Active | Dose-dependent effect | Dose-dependent effect | Active | Active | Active | Active |
| Cn1cc(C(N)=O)cc1-c1ccnc(Nc2cc(N3CCNCC3)ccc2OC(F)(F)F)n1 | 0.018 | > 10 | > 10 | > 10 | > 10 | 0.61 |  |  |  |  |  |  |  |
